iPSC survival up = increases survival of single human iPS cells | AID 602274 | survival enhancement, % at 20 µM | 360,000 tested, 0.044% active | hiPSC single-cell survival, ATPlite luminescence; 100% = ROCK inhibitor wells, 0% = DMSO; in the data active means survival enhancement above about 18%;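 further: cells exposed to compounds for 16 hours before the ATP read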
PPC-1+TRAIL kill = PPC-1 cancer cell killing with TRAIL present; PPC-1 cells + TRAIL, ATPLite viability luminescence; 220,000 tested, 0.41% active; AID 1443; cell killing (% activity), % at 4 µM or 5 µM;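 active means cell killing above 50% in the first pass at 4 µM, then a duplicate retest at 5 µM averaging 50% or more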;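 further: plate controls were cells with TRAIL plus DMSO for no effect and medium-only wells lacking cells for full effect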
TRAIL sens C8 = caspase-8 TRAIL sensitization; NB7+C8 cells + TRAIL, ATPlite viability luminescence; inhibition (viability loss, TRAIL sensitization), % at 10 µM; 360,000 tested, 1% active; AID 624354;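 active means compounds causing at least 50% loss of cell viability in the single-dose screen, relative to plate controls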
MIN6 prolif = MIN6 beta-cell proliferation induction; MIN6 cells proliferation, ATPlite luminescence, 48 h; cells starved in 0.2% serum; 100% = growth in 10% serum; proliferation, % at 10 µM; 330,000 tested, 0.29% active;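 active means compounds whose signal lies at least 3.5 SD above the mean of all wells on their plate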;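 further: 0% = DMSO-treated cells in low-serum medium and 100% = 10% serum control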
FLuc stim CS = affects firefly luciferase, flagging false hits in luciferase stimulation screens. ATPlite luciferase biochemical, luminescence, 10 min; 0 = ATP-free wells, 1 = DMSO control. activation factor at 10 µM. 200,000 tested, under 10 active. AID 1027;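 active means luciferase activation factor, scaled between plate controls, of at least 2 with compound at 10 µM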
Target sequence (P08659 whole entry, looked up): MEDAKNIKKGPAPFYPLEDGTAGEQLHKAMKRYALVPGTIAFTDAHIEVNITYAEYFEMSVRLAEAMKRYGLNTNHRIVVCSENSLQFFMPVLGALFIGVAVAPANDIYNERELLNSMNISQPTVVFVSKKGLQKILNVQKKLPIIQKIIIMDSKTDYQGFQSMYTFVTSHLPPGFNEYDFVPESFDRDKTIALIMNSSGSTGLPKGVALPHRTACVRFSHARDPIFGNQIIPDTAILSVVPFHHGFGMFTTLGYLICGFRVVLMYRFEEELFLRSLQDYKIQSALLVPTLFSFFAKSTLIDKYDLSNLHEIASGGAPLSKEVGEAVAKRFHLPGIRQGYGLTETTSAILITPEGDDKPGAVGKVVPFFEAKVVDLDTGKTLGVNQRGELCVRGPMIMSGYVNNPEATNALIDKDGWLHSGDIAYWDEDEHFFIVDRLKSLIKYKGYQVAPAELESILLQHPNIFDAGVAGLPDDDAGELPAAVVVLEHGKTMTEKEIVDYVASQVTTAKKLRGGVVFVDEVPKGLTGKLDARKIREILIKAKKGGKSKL
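assay system = Luciferase/luciferin detection reagent, cell-free biochemical luciferase assay | also added = ATP substrate | times = 10 min post-reagent at room temperature | measured by = luminescence from luciferase reaction | measure = luciferase activation, seen as luminescence increase over controls | benchmarks = low control with PBS replacing ATP, high control enzyme plus ATP without compound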
FLuc inhib CS = Photinus pyralis luciferase inhibition counter-screen | P08659 | ATPLite firefly luciferase biochemical luminescence, 10 min | inhibition, % at 10 µM | 200,000 tested, 1.5% active;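 active means inhibition above about 50% when tested at 10 µM, limit read from the data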
An asterisk follows results filed as active. Hits are enriched below; roughly 1.8% of the tested compounds scored in any of these assays.

Results for O=C(Nc1ccc(N2CCOCC2)c(F)c1)c1cccs1 ?
iPSC survival up: 0; TRAIL sens C8: 56*; MIN6 prolif: -4

What do the screens show for `C/C(=N\NC(=O)COc1ccc(C#N)cc1)c1ccccc1OC(F)F`?
iPSC survival up: 7; PPC-1+TRAIL kill: 12; TRAIL sens C8: -4; MIN6 prolif: 6.9*; FLuc stim CS: 1; FLuc inhib CS: -2

Results for O=C(NC(=S)Nc1ccc(N2CCCC2)cc1)c1ccc(F)cc1 ?
iPSC survival up: 0; TRAIL sens C8: 10; MIN6 prolif: -6

Results for NS(=O)(=O)c1ccc(NC(=O)CSc2nc3c(c(=O)[nH]2)CCCC3)cc1 ?
iPSC survival up: 0; TRAIL sens C8: 21; MIN6 prolif: -1

How did CC(=O)Nc1cccc(/C(C)=N/NC(=O)c2ccc3c(c2)OCO3)c1 do in these assays?
iPSC survival up: -3; PPC-1+TRAIL kill: 37; TRAIL sens C8: 49; MIN6 prolif: -5; FLuc stim CS: 0.2; FLuc inhib CS: 75*

How did CC(C)(C)NC(=O)NC(=O)COC(=O)C1CCN(S(=O)(=O)c2cccs2)CC1 do in these assays?
iPSC survival up: 2; TRAIL sens C8: -14; MIN6 prolif: 3

Results for N#Cc1ccccc1NC(=O)C1CC(=O)N(c2ccc3c4c(cccc24)CC3)C1 (centres undefined) ?
iPSC survival up: 1; PPC-1+TRAIL kill: 2; TRAIL sens C8: -5; MIN6 prolif: -2; FLuc stim CS: 1.1; FLuc inhib CS: -6

What do the screens show for `CCCCn1c(N)c(N(CC)C(=O)c2ccc([N+](=O)[O-])c(C)c2)c(=O)[nH]c1=O`?
iPSC survival up: 0; TRAIL sens C8: -35; MIN6 prolif: -2

Results for CCOC(=O)CCN(Cc1ccccc1)S(=O)(=O)c1csc(C(N)=O)c1 ?
iPSC survival up: 0; TRAIL sens C8: -19; MIN6 prolif: 2

What do the screens show for `Cc1cc(C(=O)N/N=C/c2ccc3c(c2)OCO3)c(C)o1`?
iPSC survival up: 0; PPC-1+TRAIL kill: 34; TRAIL sens C8: 32; MIN6 prolif: -3; FLuc stim CS: 0.4; FLuc inhib CS: 64*

What do the screens show for `N/C(CCS(=O)(=O)c1ccc(Cl)cc1)=N\OC(=O)c1ccc(Cl)cc1`?
iPSC survival up: -1; PPC-1+TRAIL kill: 2; TRAIL sens C8: 74*; MIN6 prolif: -1

How did Cc1ccccc1NC(=O)CSc1ccc(-c2ccc(-n3cccn3)cc2)nn1 do in these assays?
iPSC survival up: 0; TRAIL sens C8: 35; MIN6 prolif: -5

How did Cc1ccc2cc3cc(C(=O)N4CCCCC4C)oc3nc2c1 (centres undefined) do in these assays?
iPSC survival up: -2; PPC-1+TRAIL kill: 40; TRAIL sens C8: 30; MIN6 prolif: -3; FLuc stim CS: 0.4; FLuc inhib CS: 55*

Results for CC(=O)N1N=C(c2ccco2)CC1c1ccco1 (centres undefined) ?
iPSC survival up: 0; TRAIL sens C8: -3; MIN6 prolif: 1

How did Cc1c(-c2ccc(Cl)cc2)[n+](=O)c2c(n1[O-])CCCC2 do in these assays?
iPSC survival up: 0; PPC-1+TRAIL kill: -1; TRAIL sens C8: 23; MIN6 prolif: -1

How did C(=N\Nc1nc2ccccc2[nH]1)/c1ccccc1 do in these assays?
iPSC survival up: 0; TRAIL sens C8: 4; MIN6 prolif: 2; FLuc stim CS: 0.7; FLuc inhib CS: 34

Results for O=C(COC(=O)c1ccccc1)c1ccc(Br)cc1 ?
iPSC survival up: 2; PPC-1+TRAIL kill: 15; TRAIL sens C8: 3; MIN6 prolif: -2; FLuc stim CS: 0.4; FLuc inhib CS: 56*

What do the screens show for `O=C(Nc1ccc2c(c1)OCCO2)NC1CCCCC1`?
iPSC survival up: -6; PPC-1+TRAIL kill: 44; TRAIL sens C8: 55*; MIN6 prolif: -2; FLuc stim CS: 0.3; FLuc inhib CS: 71*

How did COc1ccc(S(=O)(=O)N2CCOCC2)cc1NC(=O)C1CC(=O)N(c2ccc3c(c2)OCCO3)C1 (centres undefined) do in these assays?
iPSC survival up: 1; TRAIL sens C8: -16

What do the screens show for `O=C(/C=C/Nc1ccc(F)cc1)c1ccco1`?
iPSC survival up: -5; PPC-1+TRAIL kill: 48; TRAIL sens C8: 60*; MIN6 prolif: -4; FLuc stim CS: 0.1; FLuc inhib CS: 92*
